One block for each compound: values may come before it. Activity calls are given as the source filed them. The rule behind the calls is not given here.
What was measured:
[1] = target: Leucine--tRNA ligase, cytoplasmic (Homo sapiens) (UniProt Q9P2J5); experiment: Inhibition of Leucyl-tRNA synthetase-mediated mTORC1 signaling activation in human HEK293 cells assessed as reduction in leucine-induced S6K phosphorylation at 200 uM preincubated for 50 mins followed by leucine-stimulation and measured after 10 mins by Western blot analysis; type: cell-based
Chain of Leucine--tRNA ligase, cytoplasmic (Homo sapiens) (Q9P2J5 whole entry, looked up): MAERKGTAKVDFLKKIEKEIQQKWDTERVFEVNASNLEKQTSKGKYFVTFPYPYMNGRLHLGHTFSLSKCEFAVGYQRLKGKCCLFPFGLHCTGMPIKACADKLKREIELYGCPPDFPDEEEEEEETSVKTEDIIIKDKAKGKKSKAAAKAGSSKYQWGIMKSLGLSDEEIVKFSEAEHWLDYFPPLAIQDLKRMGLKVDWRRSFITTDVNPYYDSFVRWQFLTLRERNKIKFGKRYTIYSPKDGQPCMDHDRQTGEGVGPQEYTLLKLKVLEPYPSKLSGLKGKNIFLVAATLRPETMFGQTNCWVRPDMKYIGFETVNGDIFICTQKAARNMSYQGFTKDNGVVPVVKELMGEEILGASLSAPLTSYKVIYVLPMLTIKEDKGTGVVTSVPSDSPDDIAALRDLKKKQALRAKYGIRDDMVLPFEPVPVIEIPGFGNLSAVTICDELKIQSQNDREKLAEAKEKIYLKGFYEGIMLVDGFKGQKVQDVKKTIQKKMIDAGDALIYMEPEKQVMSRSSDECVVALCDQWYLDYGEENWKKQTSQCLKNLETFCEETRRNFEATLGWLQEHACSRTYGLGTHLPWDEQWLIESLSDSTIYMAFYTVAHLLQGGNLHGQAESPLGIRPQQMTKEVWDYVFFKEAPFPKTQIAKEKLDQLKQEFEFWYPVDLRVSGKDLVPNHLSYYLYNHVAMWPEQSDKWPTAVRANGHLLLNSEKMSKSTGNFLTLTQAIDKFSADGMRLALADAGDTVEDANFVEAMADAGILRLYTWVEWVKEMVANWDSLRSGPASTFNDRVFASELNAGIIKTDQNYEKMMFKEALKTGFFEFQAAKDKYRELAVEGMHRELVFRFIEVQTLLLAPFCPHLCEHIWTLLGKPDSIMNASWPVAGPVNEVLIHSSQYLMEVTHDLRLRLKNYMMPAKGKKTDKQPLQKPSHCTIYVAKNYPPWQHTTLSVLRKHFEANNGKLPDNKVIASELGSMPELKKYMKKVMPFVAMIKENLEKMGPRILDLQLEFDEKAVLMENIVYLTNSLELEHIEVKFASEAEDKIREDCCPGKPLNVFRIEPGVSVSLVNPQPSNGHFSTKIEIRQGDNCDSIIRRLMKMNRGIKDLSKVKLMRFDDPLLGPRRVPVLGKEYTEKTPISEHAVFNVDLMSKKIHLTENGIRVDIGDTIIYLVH
Summary of the method: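 HEK293 cells pretreated with test agent at a fixed 200 µM, alongside rapamycin (100 nM) and leucinol (800 µM) as references. mTORC1 then activated by adding leucine for 10 min. S6K phosphorylation read by Western blot.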

mTORC2 (Homo sapiens) = mTORC2 (Homo sapiens) (UniProt P42345+Q6R327+Q9BVC4+Q9BPZ7); experiment: Inhibition of mTORC2 signaling in human HEK293 cells assessed as reduction in leucine-induced AKT phosphorylation at 200 uM preincubated for 50 mins followed by leucine-stimulation and measured after 10 mins by Western blot analysis; type: cell-based
HEK293 = experiment: Effect on leucine-induced AKT levels in human HEK293 cells at 200 uM preincubated for 50 mins followed by leucine-stimulation and measured after 10 mins by Western blot analysis; type: functional, cell-based
A549 = experiment: Antiproliferative activity against human A549 cells after 72 hrs by SRB assay; type: functional, cell-based; conditions: A549, 72 h
Summary of the method: (§1)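 Colorimetric growth assay with IC50 values derived; etoposide as positive control. Cell lines: A549 (lung cancer), HCT116 (colon cancer), MDA-MB-231 (breast cancer), SK-Hep-1 (liver cancer), SNU638 (stomach cancer), MRC5 (normal lung […]).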

HCT-116 = experiment: Antiproliferative activity against human HCT116 cells after 72 hrs by SRB assay; type: functional, cell-based; conditions: HCT-116, 72 h; summary of the method: as §1
MDA-MB-231 = experiment: Antiproliferative activity against human MDA-MB-231 cells after 72 hrs by SRB assay; type: functional, cell-based; conditions: MDA-MB-231, 72 h; summary of the method: as §1
SK-HEP1 = experiment: Antiproliferative activity against human SKHEP1 cells after 72 hrs by SRB assay; type: functional, cell-based; conditions: SK-HEP1, 72 h; summary of the method: as §1
SNU-638 = experiment: Antiproliferative activity against human SNU638 cells after 72 hrs by SRB assay; type: functional, cell-based; conditions: SNU-638, 72 h; summary of the method: as §1
MRC5 = experiment: Antiproliferative activity against human MRC5 cells after 72 hrs by SRB assay; type: cell-based; conditions: MRC5, 72 h; summary of the method: as §1

SMILES: CO[C@H](C(=O)NS(=O)(=O)OC[C@H]1O[C@@H](n2cnc3c(N)ncnc32)C[C@@H]1O)[C@H](OC)C(C)C
inhibition [1]: inactive

SMILES: CC(C)C[C@H](N)CO
inhibition [1]: Active

SMILES: CC(C)C[C@@H](O)C(=O)NS(=O)(=O)OC[C@H]1O[C@@H](n2cnc3c(=O)[nH]cnc32)[C@H](O)[C@@H]1O
inhibition [1]: inactive

SMILES: CC(C)C[C@H](O)C(=O)NS(=O)(=O)OC[C@@H]1C[C@@H](O)[C@H](n2cnc3c(N)ncnc32)O1
inhibition [1]: inactive | inhibition (mTORC2 (Homo sapiens)): Active

SMILES: CC(C)C[C@H](O)C(=O)NS(=O)(=O)OC[C@H]1O[C@@H](n2cnc3c(N)nc(I)nc32)[C@H](O)[C@@H]1O
inhibition [1]: Active

SMILES: Nc1nc(I)nc2c1ncn2[C@@H]1O[C@H](COS(=O)(=O)NC(=O)[C@@H](O)[C@H](O)C2CC2)[C@@H](O)[C@H]1O
inhibition [1]: Active | IC50 (A549): 4.84 µM | IC50 (HCT-116): 7.27 µM | IC50 (MDA-MB-231): 16.7 µM | IC50 (SK-HEP1): 5.86 µM | IC50 (SNU-638): 4.77 µM | IC50 (MRC5): > 20 µM

SMILES: CC(C)C[C@H](O)C(=O)NS(=O)(=O)OC[C@H]1O[C@@H](n2cnc3c(N)nc(Cl)nc32)[C@H](O)[C@@H]1O
inhibition [1]: inactive

SMILES: CC(C)C[C@H](O)C(=O)NS(=O)(=O)OC[C@H]1O[C@@H](n2cnc3c(N)ncnc32)C[C@@H]1O
inhibition [1]: inactive | inhibition (mTORC2 (Homo sapiens)): Active

SMILES: CC(C)c1cc(C(=O)NS(=O)(=O)OC[C@H]2O[C@@H](n3cnc4c(N)nc(I)nc43)[C@H](O)[C@@H]2O)n(C)n1
inhibition [1]: Active

SMILES: Nc1ncnc2c1ncn2[C@@H]1O[C@H](COS(=O)(=O)NC(=O)[C@@H](O)[C@H](O)C2CC2)[C@H]2NC(=O)O[C@H]21
inhibition [1]: Active

SMILES: CC(C)C[C@H](N)C(=O)NS(=O)(=O)OC[C@H]1O[C@@H](n2cnc3c(N)ncnc32)C[C@@H]1O
inhibition [1]: inactive

SMILES: CC(C)c1cc(C(=O)NS(=O)(=O)OC[C@H]2O[C@@H](n3cnc4c(N)nc(I)nc43)[C@H](O)[C@@H]2O)[nH]n1
inhibition [1]: inactive

SMILES: CC(C)C[C@H](S)C(=O)NS(=O)(=O)OC[C@H]1O[C@@H](n2cnc3c(=O)[nH]cnc32)[C@H](O)[C@@H]1O
inhibition [1]: inactive

SMILES: CC(C)C[C@H](Cl)C(=O)NS(=O)(=O)OC[C@H]1O[C@@H](n2cnc3c(N)nc(Cl)nc32)[C@H](O)[C@@H]1O
inhibition [1]: Active | IC50 (A549): 6.27 µM | IC50 (HCT-116): 7.51 µM | IC50 (MDA-MB-231): 7.75 µM | IC50 (SK-HEP1): 5.87 µM | IC50 (SNU-638): 5.5 µM | IC50 (MRC5): > 20 µM

SMILES: CC(C)(C)c1cc(C(=O)NS(=O)(=O)OC[C@H]2O[C@@H](n3cnc4c(N)ncnc43)[C@H](O)[C@@H]2O)[nH]n1
inhibition [1]: Active

SMILES: CC(C)C[C@H](O)C(=O)NS(=O)(=O)OC[C@H]1O[C@@H](n2cnc3c(=O)[nH]cnc32)[C@H](O)[C@@H]1O
inhibition [1]: Active | IC50 (A549): > 20 µM | IC50 (HCT-116): > 20 µM | IC50 (MDA-MB-231): > 20 µM | IC50 (SK-HEP1): > 20 µM | IC50 (SNU-638): > 20 µM | IC50 (MRC5): > 20 µM

SMILES: O=C(NS(=O)(=O)OC[C@H]1O[C@@H](n2cnc3c(=O)[nH]cnc32)[C@H](O)[C@@H]1O)[C@@H](O)[C@H](O)C1CC1
inhibition [1]: inactive

SMILES: COc1cc([C@@H]2c3cc4c(cc3[C@@H](O[C@@H]3O[C@@H]5CO[C@@H](C)O[C@H]5[C@H](O)[C@H]3O)[C@H]3COC(=O)[C@H]23)OCO4)cc(OC)c1O [ETOPOSIDE]
IC50 (A549): 0.47 µM | IC50 (HCT-116): 1.22 µM | IC50 (MDA-MB-231): 3.38 µM | IC50 (SK-HEP1): 0.41 µM | IC50 (SNU-638): 0.34 µM | IC50 (MRC5): 12.7 µM

SMILES: Nc1ncnc2c1ncn2[C@@H]1O[C@H](COS(=O)(=O)NC(=O)c2cc(C3CC3)n[nH]2)[C@@H](O)[C@H]1O
inhibition [1]: inactive

SMILES: CO[C@H](C(=O)NS(=O)(=O)OC[C@H]1O[C@@H](n2cnc3c(N)nc(Cl)nc32)[C@H](O)[C@@H]1O)[C@H](OC)C(C)C
inhibition [1]: Active | IC50 (A549): > 20 µM | IC50 (HCT-116): > 20 µM | IC50 (MDA-MB-231): > 20 µM | IC50 (SK-HEP1): > 20 µM | IC50 (SNU-638): > 20 µM | IC50 (MRC5): > 20 µM

SMILES: CNc1ncnc2c1ncn2[C@@H]1O[C@H](COS(=O)(=O)NC(=O)[C@H](CC(C)C)OC)[C@@H](O)[C@H]1O
inhibition [1]: inactive | inhibition (mTORC2 (Homo sapiens)): Active

Now from value to compound, other results behind:

inhibition [1]: inactive | inhibition (mTORC2 (Homo sapiens)): inactive
SMILES: CNc1ncnc2c1ncn2[C@@H]1O[C@H](COS(=O)(=O)NC(=O)[C@H](O)[C@@H](O)C(C)C)[C@@H](O)[C@H]1O
Activity (HEK293): inactive

inhibition [1]: inactive
SMILES: CC(C)C[C@H](Cl)C(=O)NS(=O)(=O)OC[C@H]1O[C@@H](n2cnc3c(N)ncnc32)[C@H](O)[C@@H]1O

inhibition [1]: Active | IC50 (A549): 6.93 µM | IC50 (HCT-116): 9.14 µM | IC50 (MDA-MB-231): 17.8 µM | IC50 (SK-HEP1): 7.26 µM | IC50 (SNU-638): 5.7 µM
SMILES: Nc1ncnc2c1ncn2[C@@H]1O[C@H](COS(=O)(=O)NC(=O)[C@@H](O)[C@H](O)C2CC2)[C@@H](O)[C@@H]1O
IC50 (MRC5): > 20 µM

inhibition [1]: inactive
SMILES: Nc1ncnc2c1ncn2[C@@H]1O[C@H](COS(=O)(=O)NC(=O)[C@@H](O)[C@H](O)C2CC2)[C@@H](O)[C@H]1O

inhibition [1]: inactive | inhibition (mTORC2 (Homo sapiens)): inactive
SMILES: CC(C)[C@H](O)[C@@H](O)C(=O)NS(=O)(=O)OC[C@H]1O[C@@H](n2cnc3c(N)ncnc32)[C@H](O)[C@@H]1O
Activity (HEK293): inactive

inhibition [1]: inactive
SMILES: CN[C@@H](CC(C)C)C(=O)NS(=O)(=O)OC[C@H]1O[C@@H](n2cnc3c(N)ncnc32)[C@H](O)[C@@H]1O

inhibition [1]: inactive
SMILES: CO[C@H](C(=O)NS(=O)(=O)OC[C@H]1O[C@@H](n2cnc3c(N)nc(Cl)nc32)[C@H](O)[C@@H]1O)[C@H](O)C(C)C

inhibition [1]: inactive
SMILES: CO[C@H](C(=O)NS(=O)(=O)OC[C@H]1O[C@@H](n2cnc3c(N)ncnc32)[C@H](O)[C@@H]1O)[C@H](O)C(C)C

inhibition [1]: inactive
SMILES: CO[C@H](C(=O)NS(=O)(=O)OC[C@H]1O[C@@H](n2cnc3c(N)ncnc32)[C@H](O)[C@@H]1O)[C@H](OC)C(C)C

inhibition [1]: inactive | inhibition (mTORC2 (Homo sapiens)): inactive
SMILES: CC(C)[C@@H](O)[C@H](O)C(=O)NS(=O)(=O)OC[C@@H]1C[C@@H](O)[C@H](n2cnc3c(N)ncnc32)O1
Activity (HEK293): inactive

inhibition [1]: inactive
SMILES: CC(C)C[C@H](N)C(=O)NS(=O)(=O)OC[C@H]1O[C@@H](n2cnc3c(N)ncnc32)[C@H](O)[C@@H]1N

inhibition [1]: Active
SMILES: CC(C)C[C@H](O)C(=O)NS(=O)(=O)OC[C@H]1O[C@@H](n2cnc3c(N)ncnc32)[C@@H](O)[C@@H]1O

inhibition [1]: inactive
SMILES: CC(C)[C@@H](O)[C@H](O)C(=O)NS(=O)(=O)OC[C@H]1O[C@@H](n2cnc3c(N)ncnc32)[C@@H](O)[C@@H]1O

inhibition [1]: inactive
SMILES: CC(C)[C@@H](O)[C@H](O)C(=O)NS(=O)(=O)OC[C@H]1O[C@@H](n2cnc3c(N)ncnc32)[C@@H]2OC(=O)N[C@@H]21

inhibition [1]: Active
SMILES: CC(C)C[C@H](S)C(=O)NS(=O)(=O)OC[C@H]1O[C@@H](n2cnc3c(N)ncnc32)[C@H](O)[C@@H]1O

inhibition [1]: Active
SMILES: CC(C)/C=C/C(=O)NS(=O)(=O)OC[C@H]1O[C@@H](n2cnc3c(N)ncnc32)[C@H](O)[C@@H]1O

inhibition [1]: inactive
SMILES: CC(C)[C@H](O)[C@@H](O)C(=O)NS(=O)(=O)OC[C@H]1O[C@@H](n2cnc3c(N)ncnc32)C[C@@H]1O

inhibition [1]: Active | inhibition (mTORC2 (Homo sapiens)): inactive
SMILES: CC(C)[C@@H](O)[C@H](O)C(=O)NS(=O)(=O)OC[C@H]1O[C@@H](n2cnc3c(N)nc(I)nc32)[C@H](O)[C@@H]1O
Activity (HEK293): inactive

inhibition [1]: inactive
SMILES: CO[C@H](C(=O)NS(=O)(=O)OC[C@H]1O[C@@H](n2cnc3c(N)ncnc32)C[C@@H]1O)[C@H](O)C(C)C

inhibition [1]: Active | IC50 (A549): > 20 µM | IC50 (HCT-116): > 20 µM | IC50 (MDA-MB-231): > 20 µM | IC50 (SK-HEP1): > 20 µM | IC50 (SNU-638): > 20 µM
SMILES: CC(C)[C@@H](O)[C@H](O)C(=O)NS(=O)(=O)OC[C@H]1O[C@@H](n2cnc3c(=O)[nH]cnc32)[C@H](O)[C@@H]1O
IC50 (MRC5): > 20 µM

inhibition [1]: Active
SMILES: CC(C)C[C@@H](O)C(=O)NS(=O)(=O)OC[C@H]1O[C@@H](n2cnc3c(N)ncnc32)[C@H](O)[C@@H]1O

inhibition [1]: Active | inhibition (mTORC2 (Homo sapiens)): inactive
SMILES: CC(C)[C@@H](O)[C@H](O)C(=O)NS(=O)(=O)OC[C@H]1O[C@@H](n2cnc3c(N)ncnc32)[C@H](O)[C@@H]1O
Activity (HEK293): inactive

inhibition [1]: inactive
SMILES: CC(C)c1cc(C(=O)NS(=O)(=O)OC[C@H]2O[C@@H](n3cnc4c(N)ncnc43)[C@H](O)[C@@H]2O)[nH]n1

inhibition [1]: inactive
SMILES: CNc1ncnc2c1ncn2[C@@H]1O[C@H](COS(=O)(=O)NC(=O)[C@@H](Cl)CC(C)C)[C@@H](O)[C@H]1O

inhibition [1]: Active
SMILES: CC(C)c1cc(C(=O)NS(=O)(=O)OC[C@H]2O[C@@H](n3cnc4c(N)ncnc43)[C@H](O)[C@@H]2O)n(C)n1

From ChEMBL document CHEMBL4368933, “Structure-activity relationship of leucyladenylate sulfamate analogues as leucyl-tRNA synthetase (LRS)-targeting inhibitors of Mammalian target of rapamycin complex 1 (mTORC1)” (Bioorg Med Chem, 2019)
